E-selectin induc: E-selectin induction in HUVECs, primary screen, imaging, HUVEC, immunofluorescence imaging, single point; normalized: neutral wells 0, TNF-alpha wells 100; activation, % at 7.58 µM; P16581; hit rate 0.37% among 260,000;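 active = mean E-selectin-positive cell signal at least 10% of the positive control, reached in at least 60% of replicates, without over 20% cell loss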
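Material: HUVEC primary endothelial cells; Amount: 3,000 cells per well; Dosing: single concentration; Medium: EGM-2 growth medium on 0.1% gelatin-coated wells; Read-out basis: percent E-selectin-positive cells; Signal: immunofluorescence imaging; Control set: TNF-alpha, DMSO.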
FN deposition inh: inhibitors of fibronectin matrix deposition, primary screen, AH1F cells, Alexa488-fibronectin fluorescence, plate reader; AH1F fibroblasts, overnight; hit rate 0.086% among 350,000; inhibition, % at 12.6 µM;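 active = mean inhibition across replicates of 30% or more, regardless of how many single replicates reach that level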
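Schedule: 1 h cell adhesion before compound, then overnight fibronectin incubation; test system: AH1F fibroblast monolayer depositing Alexa488-labelled fibronectin into matrix; quantity: 10000 AH1F cells per well; probe or stimulus: fluorescent fibronectin at 24 nM final; signal: fluorescence, ex 485 nm, em 525 nm; evaluation: percent inhibition as loss of matrix-bound fibronectin fluorescence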
rRNA inh HTS: reduced GFP signal of wild-type E. coli, primary screen, bacterial rRNA inhibitor project, GFP/RFP fluorescence, OD600, single point | E. coli WT GFP vs humanized-ribosome RFP mutants, 24 h; hits give low values; DMSO median 0, no signal -100 | GFP signal change (wild-type ribosome), % (concentration not given with the values) | AID 720706, 2013 | hit rate 1.6% among 350,000;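 active = significant combined selectivity score with lowered wild-type GFP, culture density cut under 30%, mutant RFP and density less affected; inactive = any of these conditions unmet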
C2C12 statin: suppressors of statin myotoxicity in C2C12 myotubes, primary screen, cell-based, single point, plate reader | AID 602340, 2012 | rescue of ATP level, % at 7.49 µM | C2C12 myotubes + simvastatin, ATP luminescence, 48 h; scaled: DMSO 0, geranylgeraniol control 100 | hit rate 0.78% among 330,000;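 active = mean ATP rescue above about 67%, or every replicate alone reaching that limit, limit read from the data, passing the limit was not always enough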;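 also: myotubes were challenged with 10 µM simvastatin during compound exposure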
SIRT5 block: SIRT5 desuccinylase inhibitors, primary screen, biochemical, fluorescence imaging, single point, set 5 | AID 652115, 2013 | inhibition, % at 15 µM | Purified SirT5, succinyl-peptide AMC, trypsin-coupled fluorescence | hit rate 1.1% among 330,000; in the data active = inhibition above about 15%
Target sequence (Q9NXA8 whole entry, looked up): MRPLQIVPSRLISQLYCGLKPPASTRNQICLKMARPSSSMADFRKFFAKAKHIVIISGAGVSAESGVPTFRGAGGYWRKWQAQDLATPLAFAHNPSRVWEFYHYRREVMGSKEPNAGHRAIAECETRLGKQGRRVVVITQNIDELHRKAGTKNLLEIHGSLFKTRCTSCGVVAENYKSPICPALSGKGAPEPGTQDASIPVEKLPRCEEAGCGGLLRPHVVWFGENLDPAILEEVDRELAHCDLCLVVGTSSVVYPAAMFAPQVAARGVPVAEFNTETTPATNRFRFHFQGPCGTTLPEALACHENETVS
FGF22 binding: binders of human FGF22 protein, primary screen, FGF22 synaptogenesis inhibitor project, biophysical, thermal shift, single point | Fibroblast growth factor 22 (Homo sapiens), Q9HCT0 | recombinant FGF22 thermal shift, SYPRO orange fluorescence; percent of sucrose octasulfate shift, DMSO zero | activity (Tm shift, normalised), % at 9.99 µM | hit rate 1.5% among 340,000 | AID 651658, 2012;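 active = mean Tm shift, scaled 0 neutral to 100 positive control, at about 1.3% or above, every replicate too, limit read from the data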
Target sequence (Q9HCT0 whole entry, looked up): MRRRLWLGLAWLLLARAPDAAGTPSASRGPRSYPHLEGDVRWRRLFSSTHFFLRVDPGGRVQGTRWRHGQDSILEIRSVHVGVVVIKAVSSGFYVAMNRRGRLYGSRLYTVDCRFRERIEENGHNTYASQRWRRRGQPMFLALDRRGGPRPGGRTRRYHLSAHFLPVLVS
Numbers stand for hits; – = inactive; · = no result shown; ! = not confirmed by another sample. The list is not random: actives were taken first. Their share in the collection is about 4%.

SMILES	E-selectin induc	FN deposition inh	rRNA inh HTS	C2C12 statin	SIRT5 block	FGF22 binding
CCN(CC)C(=O)C1CCCN(c2ccccc2[N+](=O)[O-])C1 (stereo not given)	·	·	–	·	–	43.0
C[C@@H]1CN([C@H](C)CO)C(=O)c2cc(NS(=O)(=O)c3cn(C)cn3)ccc2O[C@H]1CN(C)C(=O)Nc1ccccc1	–	–	–	–	23.1!	–
C=CCN(c1ccccc1)S(=O)(=O)c1cccc(C(=O)Nc2ccncc2)c1	·	–	–	–	18.7	–
CCCCCCN1C[C@@H](O)[C@H](n2cc(COC(=O)c3ccccc3)nn2)C[C@@H]1c1ccc(C)cc1	·	–	–	–	24	–
CN(C)CC(=O)Nc1ccc2c(c1)[C@H]1C[C@H](CC(=O)N3CCN(C)CC3)O[C@@H](CO)[C@H]1O2	–	–	–	–	–	·
O=C(c1ccc(F)cc1)N1CC(=O)N2[C@@H](CO)[C@@H](c3ccc(C4=CCCC4)cc3)[C@@H]2C1	–	·	–	·	–	·
COc1ccc(/C=C2\CN(Cc3ccccc3)C/C(=C\c3ccc(OC)c(O)c3)C2=O)cc1O	–	–	–	99	–	–
N#CC(=C1Nc2ccccc2N1)S(=O)(=O)c1ccccc1	–	–	–	108	–	43
O=C(C[C@H]1CC[C@@H](NC(=O)C2CC2)[C@H](CO)O1)NCCCN1CCOCC1	–	–	–	–	–	–
O=C(c1ccco1)N1CCN(Cc2cc(=O)c(OCc3ccccc3F)co2)CC1	–	–	–	–	–	65.6
C[C@H]1CN([C@@H](C)CO)C(=O)c2ccccc2-c2ccccc2CO[C@@H]1CN(C)S(=O)(=O)c1cccc(F)c1	·	–	–	·	·	·
O=C(c1ccccc1F)N1CC(=O)N2[C@H](CO)[C@@H](c3ccc(C#Cc4ccc(F)cc4)cc3)[C@@H]2C1	–	·	–	·	–	·
Cc1ccc2[nH]c(C(=O)O)c(-c3ccccc3)c2c1	·	·	·	–	·	·
C[C@H](CO)N1C[C@H](C)[C@@H](CN(C)Cc2ccc3c(c2)OCO3)Oc2ccc(NC(=O)NC3CCCCC3)cc2C1=O	–	·	–	–	–	–
CC(=O)c1cn(N(C)c2ncc(C(F)(F)F)cc2Cl)c(=O)[nH]c1=O	·	–	–	·	–	–
COc1ccc(C)cc1NC(=O)c1nn(C)cc1Br	–	–	-15	–	–	–
COc1ccc(C(=O)Cn2nnc(-c3ccccc3NC(=O)C3CC3)n2)cc1	·	·	·	–	·	·
O=C(CCNS(=O)(=O)c1ccc(Br)cc1)NCc1ccc2c(c1)OCO2	·	–	·	152	·	·
COc1ccccc1-c1ccc2c(c1)[C@H]1[C@H](CCN1C(=O)C1CCOCC1)[C@@H](CO)N2	–	–	–	–	–	–
Cc1c(Cl)cnn1CC(=O)NC1C(=O)N2C(C(=O)O)=C(CSc3nnnn3C)CSC12 (stereo not given)	–	–	–	·	–	43.3
CO[C@H]1CC[C@H]2CCOc3ccc(C#N)cc3C(=O)N(C)C[C@H](C)C(=O)N(C)C[C@H]1O2	–	–	–	–	–	–
COc1ccc(S(=O)(=O)N(C)C[C@@H]2OCCCC[C@H](C)Oc3ccc(NC(=O)NC(C)C)cc3C(=O)N([C@H](C)CO)C[C@@H]2C)cc1	–	·	–	·	–	–
Nc1ccc(C2(c3ccc(N)cc3)c3ccccc3C(=O)c3ccccc32)cc1	–	–	-32	·	–	–
O=C(NCc1ccccc1)c1nc(-c2cccs2)no1	·	–	–	·	–	44.0
N#C/C(=N\Nc1ccc(Cl)cc1)C(N)=S	72	–	–	–	·	–
SMILES	E-selectin induc	FN deposition inh	rRNA inh HTS	C2C12 statin	SIRT5 block	FGF22 binding
Clc1ccccc1N1CCN(Cc2c[nH]c3ccccc23)CC1	·	–	-45.0	·	–	–
Cc1nn(C)cc1S(=O)(=O)Nc1ccccc1Br	–	–	–	·	–	–
CO[C@@H]1CN(C)C(=O)c2ccc(NC(=O)C3CC3)cc2OC[C@@H](C)N(Cc2cccnc2)C[C@H]1C	–	–	–	–	–	–
O=C(Cc1ccncc1)NCC[C@@H]1CC[C@H](NC(=O)Nc2ccc(Cl)cc2)[C@H](CO)O1	–	·	–	–	–	–
CN(c1cccc(NC(=O)c2ccc(N(C)S(=O)(=O)c3ccccc3)cc2)c1)S(C)(=O)=O	–	–	-17.1	·	–	–
O=c1c2ccccc2sn1-c1cc(S(=O)(=O)N2CCOCC2)ccc1N1CCOCC1	·	50	·	–	·	·
C[C@H](CO)N1C[C@H](C)[C@H](CN(C)CC2CC2)Oc2ccc(NC(=O)c3ccncc3)cc2CC1=O	–	–	–	–	–	–
COc1ccccc1-c1cnc2c(c1)C(=O)N([C@@H](C)CO)C[C@@H](C)[C@@H](CN(C)Cc1cccc(F)c1)O2	–	–	–	–	–	–
O=C(C[C@H]1C[C@@H]2c3cc(NC(=O)NC4CCCC4)ccc3O[C@@H]2[C@H](CO)O1)NCc1ccccn1	–	–	–	·	–	·
CO[C@@H]1CN(C)C(=O)c2ccc(NS(C)(=O)=O)cc2OC[C@H](C)N(CCC(F)(F)F)C[C@H]1C	–	–	–	–	–	·
Nc1nnc(N)c2ccccc12	·	·	–	·	–	–
CCOC(=O)c1cnc2nc(C)nn2c1N	–	–	·	–	69	43
Cc1cccc(Nc2nnc(-c3ccc(N4CCOCC4)c([N+](=O)[O-])c3)c3ccccc23)c1	·	–	-32	–	–	–
COc1ccccc1Nc1ncnc2c1c(C)c(C)n2CCCN(C)C	–	–	–	–	–	–
C[C@@H]1CN([C@H](C)CO)S(=O)(=O)c2ccc(C#C[C@@H](C)O)cc2O[C@@H]1CN(C)C(=O)Nc1ccccc1	–	–	–	–	–	–
COc1ccccc1NC(=S)NC12CN3CN(CN(C3)C1)C2	·	–	–	–	–	·
COc1ccccc1/C=C1\SC(=S)N(CCC(=O)Nc2cccc(O)c2)C1=O	·	–	-30.9	–	–	–
C(=N\Nc1nc2ccccc2s1)/c1ccccn1	–	–	-29.5	·	–	–
Cc1ccc(S(=O)(=O)N(C)C[C@H]2Oc3c(NC(=O)Nc4ccccc4)cccc3C(=O)N([C@H](C)CO)C[C@H]2C)cc1	–	·	–	117	–	–
CCOC(=O)c1cccc(NC(=O)C2CCCO2)c1 (stereo not given)	·	·	·	101.7	·	·
COc1ccc(NC(=O)Nc2ccc3c(c2)CC(=O)N([C@H](C)CO)C[C@H](C)[C@@H](CN(C)Cc2ccc(C(=O)Nc4ccccc4N)cc2)O3)cc1	·	·	–	·	·	–
